According to ChEMBL document CHEMBL1140577, “Anticancer and anti-inflammatory activities of 1,8-naphthyridine-3-carboxamide derivatives” (Bioorg Med Chem Lett, 2007):
Activity calls are given as the source filed them. No cut-off for these calls is given here.

Columns and labels:
PA-1 = assay: Cytotoxicity against human PA1 cells after 72 hrs by MTT assay; type: functional, cell-based; settings: PA-1, 72 h
Method in brief: (§1)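 5000–10,000 cells seeded per well and exposed for 72 h in a CO₂ incubator to five concentrations, the highest 10 µM (top soluble). MTT (125 µg) added for 3 h, then lysed with 10% SDS–0.01 N HCl for 1 h. Absorbance read at 540 nm. % cytotoxicity = (1 − (treated−blank)/control)×100.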

HBL-100 = assay: Cytotoxicity against human HBL100 cells after 72 hrs by MTT assay; type: functional, cell-based; settings: HBL-100, 72 h; method in brief: as §1
A549 = assay: Cytotoxicity against human A549 cells after 72 hrs by MTT assay; type: functional, cell-based; settings: A549, 72 h; method in brief: as §1
Dendritic cell [1] = assay: Myeloprotective activity assessed as stimulation of MIP1 secretion in mouse dendritic cells after 24 hrs by ELISA relative to basal level; type: functional, cell-based
Method in brief: (§2)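 Murine bone-marrow-derived dendritic cells, not LPS-stimulated, incubated with compounds at 0.1 and 1 µg/ml for 24 h. MIP-1α, CCL22 and TNF-α in culture supernatants measured by ELISA. % change = (B−A)/A×100 against untreated DCs.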

SW-620 = assay: Cytotoxicity against human SW620 cells after 72 hrs by MTT assay; type: functional, cell-based; settings: SW-620, 72 h; method in brief: as §1
Dendritic cell [2] = assay: Antiinflammatory activity assessed as inhibition of IP-10 secretion in LPS-induced C57BL/6 mouse dendritic cells after 24 hrs by ELISA; type: functional, cell-based
Method in brief: (§3)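 DCs grown from femoral bone marrow of 8–12-week-old C57BL/6 mice in RPMI-1640 with 10% FBS and rmGM-CSF (20 ng/ml), 37 °C, 5% CO₂. Immature DCs stimulated with LPS (100 ng/ml) and exposed to compounds (0.001–10 µg/ml range) for 24 h. Cytokine in supernatant quantified by ELISA. % change = (B−A)/A×100, where A is LPS-stimulated DCs without compound.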

Dendritic cell [3] = assay: Myeloprotective activity assessed as inhibition of TNFalpha secretion in mouse dendritic cells after 24 hrs by ELISA relative to basal level; type: functional, cell-based; method in brief: as §2
NIH3T3 (Mus musculus) = assay: Cytotoxicity against mouse NIH3T3 cells after 72 hrs by MTT assay; settings: NIH3T3, 72 h
K562 = assay: Cytotoxicity against human K562 cells after 72 hrs by MTT assay; type: functional, cell-based; settings: K562, 72 h; method in brief: as §1
Dendritic cell [4] = assay: Myeloprotective activity assessed as inhibition of CCL22 secretion in mouse dendritic cells after 24 hrs by ELISA; type: functional, cell-based; method in brief: as §2
[5] = Antiinflammatory activity assessed as inhibition of TNFalpha secretion in LPS-induced C57BL/6 mouse dendritic cells at 1 ug/mL after 24 hrs by ELISA; type: functional; settings: C57BL/6, Dendritic cell; method in brief: as §3
KB = assay: Cytotoxicity against human KB cells after 72 hrs by MTT assay; type: functional, cell-based; method in brief: as §1
DU-145 = assay: Cytotoxicity against human DU145 cells after 72 hrs by MTT assay; type: functional, cell-based; settings: DU-145, 72 h; method in brief: as §1
[6] = Cytotoxicity against human MIA PaCa cells after 72 hrs by MTT assay; type: functional, cell-based; method in brief: as §1
[7] = Antiinflammatory activity assessed as inhibition of IL1-beta secretion in LPS-induced C57BL/6 mouse dendritic cells after 24 hrs by ELISA; type: functional, Dendritic cell; method in brief: as §3

Structure (SMILES)	IC50 (PA-1) [µM]	IC50 (HBL-100) [µM]	IC50 (A549) [µM]	Activity (Dendritic cell [1])	IC50 (SW-620) [µM]	Activity (Dendritic cell [2])	Activity (Dendritic cell [3])	IC50 (NIH3T3 (Mus musculus)) [µM]	IC50 (K562) [µM]	Activity (Dendritic cell [4])	inhibition at 1 µg/mL [5] [%]	IC50 (KB) [µM]	IC50 (DU-145) [µM]	IC50 [6] [µM]	Inhibition [7] [%]
C#CCn1cc(C(=O)NCCCOC(=O)[C@H]2CCCN2C(=O)OC(C)(C)C)c(=O)c2ccc(Cl)nc21	> 10	3.7	> 10	Active	> 10	Active	Active	8.4	> 10	Active	> 50	> 10	> 10	7.6	
C#CCn1cc(C(=O)NCCCOC(=O)[C@@H](O)[C@@H](N)c2ccccc2)c(=O)c2ccc(Cl)nc21															>50
C#CCn1cc(C(=O)NCCCOC(=O)[C@H]2OC(C)(C)N(C(=O)OC(C)(C)C)[C@@H]2c2ccccc2)c(=O)c2cccnc21															>50
C#CCn1cc(C(=O)NCCCOC(=O)[C@H]2CCCN2C(=O)OC(C)(C)C)c(=O)c2ccc(C)nc21	> 10	> 10	> 10		> 10			> 10	> 10			3.7	> 10	> 10	
C#CCn1cc(C(=O)NCCCOC(=O)CNC(=O)OC(C)(C)C)c(=O)c2ccc(Cl)nc21				Active		Active	Active			Active	> 50				
C#CCn1cc(C(=O)NCCCOC(=O)CNC(=O)OC(C)(C)C)c(=O)c2cccnc21	9	> 10	> 10		> 10			> 10	> 10			7	> 10	> 10	
C#CCn1cc(C(=O)N[C@@H](C)CCOC(=O)[C@H](C)NC(=O)OC(C)(C)C)c(=O)c2ccc(Cl)nc21	4.9	> 10	> 10		> 10			> 10	> 10			8.3	> 10	> 10	
C#CCn1cc(C(=O)N[C@@H](C)CCOC(=O)[C@H]2CCCN2C(=O)OC(C)(C)C)c(=O)c2ccc(Cl)nc21	5.2	8.4	> 10		3.3			> 10	> 10			6.6	> 10	> 10	
C#CCn1cc(C(=O)NCCCOC(=O)[C@@H](O)[C@@H](NC(=O)OC(C)(C)C)c2ccccc2)c(=O)c2ccc(Cl)nc21	> 10	> 10	> 10		3	Active		7.84	> 10		> 50	> 10	> 10	> 10	
C#CCn1cc(C(=O)NCCCOC(=O)[C@H]2OC(C)(C)N(C(=O)OC(C)(C)C)[C@@H]2c2ccccc2)c(=O)c2ccc(Cl)nc21	6	1.37	> 10		3.96			> 10	> 10		> 50	> 10	> 10	> 10	>50
C#CCn1cc(C(=O)NCCCOC(=O)[C@H](C)NC(=O)OC(C)(C)C)c(=O)c2ccc(Cl)nc21	> 10	5.4	> 10	Active	> 10		Active	9.2	> 10	Active		> 10	> 10	> 10	
